From ChEMBL document CHEMBL2046406 (J Med Chem, 2012)
Activity calls are given as the source filed them. The calls are words filed in the database; no cut-off is given here.

Tests used:
Mu-type opioid receptor [1] = molecular target: T1, Mu-type opioid receptor (Homo sapiens, UniProt P35372); assay: biochemical; format: cell-based, CHO
[2] = molecular target: T2, Kappa-type opioid receptor (Homo sapiens, UniProt P41145); assay: biochemical; format: cell-based, CHO
[3] = molecular target: T3, Delta-type opioid receptor (Homo sapiens, UniProt P41143); assay: Displacement of [3H]-naltrindole from human delta opioid receptor expressed in CHO cells after 3 hrs by scintillation counting; format: cell-based
How it was run: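 CHO membranes expressing human KOR or DOR incubated with radioligand and 12 compound concentrations in 1 mL 50 mM Tris-HCl, pH 7.5, at 25 °C. […] Nonspecific binding with 10 μM naloxone. Three experiments in triplicate.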

Homo sapiens [4] = species: Homo sapiens; assay: Selectivity index, ratio of inhibition of human delta opioid receptor to inhibition of human mu opioid receptor
Homo sapiens [5] = species: Homo sapiens; assay: Selectivity index, ratio of inhibition of human kappa opioid receptor to inhibition of human mu opioid receptor
Mu-type opioid receptor [6] = molecular target: T1, Mu-type opioid receptor; assay: Agonist activity at human mu opioid receptor expressed in CHO cells assessed as stimulation of […]GTPgammaS binding after 60 mins by scintillation counting; format: functional, cell-based
Mu-type opioid receptor [7] = molecular target: T1, Mu-type opioid receptor; assay: Agonist activity at human mu opioid receptor expressed in CHO cells assessed as stimulation of […]GTPgammaS binding after 60 mins by scintillation counting relative to control; format: functional, cell-based
Mu-type opioid receptor [8] = molecular target: T1, Mu-type opioid receptor; assay: Antagonist activity at human mu opioid receptor expressed in CHO cells assessed as inhibition of DAMGO-induced […]GTPgammaS binding after 60 mins by scintillation counting; format: functional, cell-based; conditions: read-out: IC50
Mu-type opioid receptor [9] = molecular target: T1, Mu-type opioid receptor; assay: Antagonist activity at human mu opioid receptor expressed in CHO cells assessed as inhibition of DAMGO-induced […]GTPgammaS binding after 60 mins by scintillation counting relative to control; format: functional, cell-based
[10] = molecular target: T2, Kappa-type opioid receptor; assay: Agonist activity at human kappa opioid receptor expressed in CHO cells assessed as stimulation of […]GTPgammaS binding after 60 mins by scintillation counting; format: functional, cell-based
[11] = molecular target: T2, Kappa-type opioid receptor; assay: Agonist activity at human kappa opioid receptor expressed in CHO cells assessed as stimulation of […]GTPgammaS binding after 60 mins by scintillation counting relative to control; format: functional, cell-based
How it was run: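 Membranes from CHO cells stably expressing human KOR (15 μg protein per tube) or MOR (7.5 μg protein per tube). Nonspecific binding with 10 μM GTPγS. Filtration, then scintillation counting. Triplicate, at least three experiments.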

[12] = molecular target: T2, Kappa-type opioid receptor; assay: Antagonist activity at human kappa opioid receptor expressed in CHO cells assessed as inhibition of U50488-induced […]GTPgammaS binding after 60 mins by scintillation counting; format: functional, cell-based
How it was run: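 κ antagonism: hKOR-CHO membranes incubated with compound plus 100 nM U50,488.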

[13] = molecular target: T3, Delta-type opioid receptor; assay: Displacement of [3H]-naltrindole from human delta opioid receptor expressed in CHO cells at 10 uM after 3 hrs by scintillation counting; format: cell-based
Homo sapiens [14] = species: Homo sapiens; assay: Selectivity index, ratio of inhibition of human delta opioid receptor to inhibition of human kappa opioid receptor

T1 sequence (P35372 whole entry): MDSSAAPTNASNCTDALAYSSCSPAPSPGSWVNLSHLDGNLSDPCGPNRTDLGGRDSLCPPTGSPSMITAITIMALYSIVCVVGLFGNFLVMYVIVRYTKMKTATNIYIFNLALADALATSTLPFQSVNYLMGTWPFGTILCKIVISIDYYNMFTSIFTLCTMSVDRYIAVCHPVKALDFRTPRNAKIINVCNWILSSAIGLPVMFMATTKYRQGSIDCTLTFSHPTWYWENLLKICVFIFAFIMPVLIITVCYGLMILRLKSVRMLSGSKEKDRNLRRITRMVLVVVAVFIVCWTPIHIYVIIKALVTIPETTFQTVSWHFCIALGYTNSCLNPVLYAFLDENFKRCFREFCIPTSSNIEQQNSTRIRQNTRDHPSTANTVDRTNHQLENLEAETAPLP
T2 sequence (P41145 whole entry): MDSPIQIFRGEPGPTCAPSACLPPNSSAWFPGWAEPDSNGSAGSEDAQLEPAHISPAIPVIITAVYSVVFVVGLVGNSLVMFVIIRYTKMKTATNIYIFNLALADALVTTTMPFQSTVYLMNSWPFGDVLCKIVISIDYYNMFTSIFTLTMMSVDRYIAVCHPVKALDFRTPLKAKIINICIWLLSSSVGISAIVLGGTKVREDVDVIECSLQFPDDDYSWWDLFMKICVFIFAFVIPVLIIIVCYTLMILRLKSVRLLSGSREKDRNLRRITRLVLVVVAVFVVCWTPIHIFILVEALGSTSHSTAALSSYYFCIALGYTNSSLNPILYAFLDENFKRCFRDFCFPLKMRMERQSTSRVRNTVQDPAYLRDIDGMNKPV
T3 sequence (P41143 whole entry): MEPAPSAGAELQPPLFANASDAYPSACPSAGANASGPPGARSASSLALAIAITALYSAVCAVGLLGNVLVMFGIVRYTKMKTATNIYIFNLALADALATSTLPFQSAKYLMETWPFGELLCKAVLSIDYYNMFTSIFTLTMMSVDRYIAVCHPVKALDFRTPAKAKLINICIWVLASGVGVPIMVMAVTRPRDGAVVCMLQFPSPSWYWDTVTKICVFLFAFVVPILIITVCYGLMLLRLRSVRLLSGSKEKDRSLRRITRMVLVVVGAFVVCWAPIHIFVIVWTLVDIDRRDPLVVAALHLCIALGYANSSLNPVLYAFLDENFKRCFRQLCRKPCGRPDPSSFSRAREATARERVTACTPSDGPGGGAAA

Row | Structure (SMILES) | Ki (Mu-type opioid receptor [1]) | Ki [2] | Ki [3] | Selectivity ratio (Homo sapiens [4]) | Selectivity ratio (Homo sapiens [5]) | EC50 (Mu-type opioid receptor [6]) | Emax (Mu-type opioid receptor [7]) | IC50 (Mu-type opioid receptor [8]) | Imax (Mu-type opioid receptor [9]) | EC50 [10] | Emax [11] | Activity [12] | inhibition [13] | Selectivity ratio (Homo sapiens [14])
1 | COc1cccc(CNc2ccc3c(c2)[C@@]24CCCC[C@H]2[C@@H](C3)N(CC2CCC2)CC4)c1 | 0.69 nM | 3.5 nM | 150 nM | 5 | 220 | 3.8 nM | 39% | 80 nM | 66% | 39 nM | 120% | inactive | – | –
2 | c1ccc(CNc2ccc3c(c2)[C@@]24CCCC[C@H]2[C@@H](C3)N(CC2CCC2)CC4)cc1 | – | – | – | 2 | 76 | – | – | – | – | – | – | – | – | –
3 | CN1CC[C@]23c4c5ccc(NCc6ccccc6O)c4O[C@H]2[C@@H](O)C=C[C@H]3[C@H]1C5 | – | 370 nM | – | – | – | – | – | – | – | – | – | – | 27% | –
4 | O=[N+]([O-])c1cccc(CNc2ccc3c(c2)[C@@]24CCCC[C@H]2[C@@H](C3)N(CC2CCC2)CC4)c1 | 0.43 nM | 1.1 nM | 150 nM | 3 | 350 | 1.1 nM | 70% | 6.8 nM | 49% | 0.79 nM | 140% | inactive | – | –
5 | COc1cccc(CN(C)c2ccc3c(c2)[C@@]24CCCC[C@H]2[C@@H](C3)N(CC2CCC2)CC4)c1 | 13 nM | 25 nM | 350 nM | 2 | 27 | – | – | – | – | – | – | – | – | –
6 | COc1ccc2c3c1O[C@H]1C(=O)CC[C@H]4[C@@H](C2)N(C)CC[C@]314 | – | – | – | – | – | – | – | – | – | – | – | – | 37% | –
7 | Oc1cccc(CNc2ccc3c(c2)[C@@]24CCCC[C@H]2[C@@H](C3)N(CC2CC2)CC4)c1 | 0.16 nM | 0.36 nM | 41 nM | 2 | 260 | – | 27% | 3.5 nM | 79% | 3.9 nM | 98% | inactive | – | –
8 | COc1cccc(CNc2ccc3c(c2)[C@@]24CCCC[C@H]2[C@@H](C3)N(CC2CC2)CC4)c1 | 0.51 nM | 1.5 nM | 110 nM | 3 | 220 | – | 23% | 2 nM | 77% | 0.43 nM | 130% | inactive | – | –
9 | COc1cccc(CNc2ccc3c4c2O[C@H]2[C@@H](O)C=C[C@H]5[C@@H](C3)N(C)CC[C@@]452)c1 | – | 500 nM | – | – | – | – | – | – | – | – | – | – | 33% | –
10 | c1cc2c(cc1CNc1ccc3c(c1)[C@@]14CCCC[C@H]1[C@@H](C3)N(CC1CCC1)CC4)OCO2 | 0.34 nM | 1.1 nM | 53 nM | 3 | 160 | 3.6 nM | 39% | 94 nM | 60% | 27 nM | 130% | inactive | – | –
11 | COc1ccccc1CNc1ccc2c(c1)[C@@]13CCCC[C@H]1[C@@H](C2)N(CC1CCC1)CC3 | 2.7 nM | 2.2 nM | 61 nM | – | 28 | – | – | – | – | – | – | – | – | 28
12 | COc1ccc(CNc2ccc3c(c2)[C@@]24CCCC[C@H]2[C@@H](C3)N(CC2CCC2)CC4)cc1 | 0.86 nM | 4.5 nM | 260 nM | 5 | 300 | 7.8 nM | 34% | 150 nM | 55% | 50 nM | 120% | inactive | – | –
13 | CN(Cc1ccc(Cl)cc1)c1ccc2c(c1)[C@@]13CCCC[C@H]1[C@@H](C2)N(CC1CCC1)CC3 | 26 nM | 27 nM | 730 nM | – | 28 | – | – | – | – | – | – | – | – | 28
14 | COc1ccc(CNc2ccc3c(c2)[C@@]24CCCC[C@H]2[C@@H](C3)N(CC2CC2)CC4)cc1 | – | – | – | 2 | 65 | 6.8 nM | 30% | 10 nM | 67% | 5.3 nM | 130% | inactive | – | –
15 | Clc1ccc(CNc2ccc3c(c2)[C@@]24CCCC[C@H]2[C@@H](C3)N(CC2CCC2)CC4)cc1 | 1.7 nM | 4.5 nM | 100 nM | 3 | 59 | – | – | – | – | – | – | – | – | –
